Results from ChEMBL document CHEMBL4396927, “Fluorescent Imidazo[1,5-a]pyridinium Salt for a Potential Cancer Therapy Agent” (ACS Med Chem Lett, 2019).
Activity calls are given as the source filed them. The calls are words filed in the database; no cut-off is given here.

How the values were obtained:
HeLa [1] = test: Photocytotoxicity against human HeLa cells assessed as reduction in cell viability at 2.5 x 10^-4 mol/L preincubated for 24 hrs followed by irradiation with 365 nm UVA-LED light after 10 mins by CCK-8 assay; assay type: functional, cell-based
Outline: (§1)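 Salt-stained HeLa cells were irradiated with UVA-LED for 10, 30 or 60 min. Viability was read immediately after irradiation, or after a further 24 h at 37 °C in the dark. Irradiated cells without salt served as control.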

[2] = test system: Enterobacteria phage phiX174; test: Induction of DNA cleavage in supercoiled phiX174 RF I DNA assessed as formation of nicked circular DNA irradiated with 365 nm UVA-LED light under N2 condition measured up to 60 mins by RE-DYE based agarose gel electrophoresis method
HeLa [3] = test: Antiproliferative against human HeLa cells assessed as reduction in cell viability at 0.08 x 10^-4 mol/L to 1.25 x 10^-4 mol/L after 24 hrs by CCK-8 assay; assay type: functional, cell-based
Outline: (§2)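 HeLa viability was read by CCK-8 after 1 h (acute) or 24 h (subacute) incubation with a concentration series of the salt. The top concentration was 2.5 × 10–4 mol L–1, limited by water solubility. IC50 was estimated, not determined.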

HeLa [4] = test: Induction of mitochondrial depolarization in human HeLa cells assessed at 2.5 x 10^-4 mol/L preincubated for 24 hrs followed by irradiation with 365 nm UVA-LED for 30 mins under hypoxic conditions by JC-1 staining based inverted microscopic analysis; assay type: functional, cell-based
Outline: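 The JC-1 mitochondrial membrane potential assay was run on salt-stained HeLa cells under UVA-LED irradiation in hypoxic conditions.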

[5] = test system: Enterobacteria phage phiX174; test: Induction of DNA cleavage in supercoiled phiX174 RF I DNA assessed as DNA photo cleavage irradiated with 365 nm UVA-LED light in presence of DMSO measured up to 60 mins by RE-DYE based agarose gel electrophoresis method
Outline: (§3)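 Supercoiled ΦX174 RF I DNA in TE, with the salt in H2O, was irradiated with UVA-LED for 1, 10, 30, 60 or 180 min. A DNA-only irradiated control was included. Scavenger runs added 1.0 × 10–3 mol L–1 NaN3, KI, DMSO or t-BuOH with 60 min irradiation. Samples were resolved on 0.9% agarose in TAE (40 mmol L–1 Tris-acetate, 1 mmol L–1 EDTA, pH 8.0), and supercoiled (Form I) versus nicked circular (Form II) bands were scored.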

HeLa [6] = test: Photocytotoxicity against human HeLa cells assessed as reduction in cell viability at 2.5 x 10^-4 mol/L preincubated for 24 hrs followed by irradiation with 365 nm UVA-LED light after 60 mins by CCK-8 assay; assay type: functional, cell-based; outline: as §1
[7] = Drug localization in human HeLa cells mitochondria at 2.5 x 10^-4 mol/L incubated for 24 hrs by Mitotracker Red staining based inverted microscopic analysis; assay type: ADME; details: 250 µM
Outline: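 HeLa cells were stained with the salt and a mitochondrial marker, either without UVA-LED or with marker incubation after 30 min of UVA-LED irradiation. Overlap of cyan and red fluorescence was assessed.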

[8] = test system: Enterobacteria phage phiX174; test: Induction of DNA cleavage in supercoiled phiX174 RF I DNA assessed as formation of nicked circular DNA in presence of UVA-LED irradiation with 365 nm light after 10 mins by RE-DYE based agarose gel electrophoresis method; outline: as §3
[9] = test system: Enterobacteria phage phiX174; test: Induction of DNA cleavage in supercoiled phiX174 RF I DNA assessed as DNA photo cleavage irradiated with 365 nm UVA-LED light in presence of NaN3 measured up to 60 mins by RE-DYE based agarose gel electrophoresis method; outline: as §3
[10] = Drug distribution in human HeLa cells cytoplasm assessed as increase in super oxide anion level at 2.5 x 10^-4 mol/L preincubated for 24 hrs followed by irradiation with 365 nm UVA-LED light measured at 5 mins interval for 30 mins by MitoROS stress marker based laser confocal microscopic analysis; assay type: ADME, subcellular; details: 0.5 h, 250 µM
Outline: (§4)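 Live HeLa cells, with or without the salt, were loaded with OxiORANGE (hydroxyl radical) or MitoROS 580 (superoxide) and imaged during UV irradiation for 30 min. Blue fluorescence was taken through a DAPI filter and red through a TRITC filter. Intensities were quantified at endosomal positions, in cytoplasm and for the red probe.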

[11] = Drug localization in endosomes of human HeLa cells assessed as co-localization of compound with endosome at 2.5 x 10^-4 mol/L after 24 hrs in presence of endocytosis marker Alexa Fluor 594-conjugated dextran by fluorescence based inverted microscopic analysis; assay type: ADME, subcellular; details: 250 µM
Outline: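 HeLa cells were co-incubated with the salt and an endocytosis marker at 37 °C, 5% CO2, for 24 h. Imaging used bright field, cyan fluorescence through a WU filter and red marker fluorescence through a WIY filter, and the images were merged to assess colocalization.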

HeLa [12] = test: Photocytotoxicity against human HeLa cells assessed as reduction in cell viability at 2.5 x 10^-4 mol/L preincubated for 24 hrs followed by irradiation with 365 nm UVA-LED light after 30 mins by CCK-8 assay; assay type: functional, cell-based; outline: as §1
HeLa [13] = test: Antiproliferative against human HeLa cells assessed as reduction in cell viability after 24 hrs by CCK-8 assay; assay type: functional, cell-based; outline: as §2
[14] = Drug distribution in human HeLa cell cytoplasm assessed as increase in hydroxyl radical at 2.5 x 10^-4 mol/L preincubated for 24 hrs followed by irradiation with 365 nm UVA-LED light measured at 5 mins interval for 30 mins by OxiORANGE stress marker based laser confocal microscopic analysis; assay type: ADME, subcellular; details: 0.5 h, 250 µM; outline: as §4
[15] = test system: Enterobacteria phage phiX174; test: Induction of DNA cleavage in supercoiled phiX174 RF I DNA assessed as DNA photo cleavage irradiated with 365 nm UVA-LED light in presence of KI measured up to 60 mins by RE-DYE based agarose gel electrophoresis method; outline: as §3
HeLa [16] = test: Antiproliferative activity against human HeLa cells assessed as reduction in cell viability by measuring mitochondrial damage at 2.5 x 10^-4 mol/L preincubated for 24 hrs followed by irradiation with 365 nm UVA-LED light after 30 mins by inverted microscopic analysis; assay type: functional, cell-based
[17] = test system: Enterobacteria phage phiX174; test: Induction of DNA cleavage in supercoiled phiX174 RF I DNA assessed as DNA photo cleavage irradiated with 365 nm UVA-LED light in presence of t-BuOH measured up to 60 mins by RE-DYE based agarose gel electrophoresis method; outline: as §3
HeLa [18] = test: Induction of mitochondrial depolarization in human HeLa cells assessed at 2.5 x 10^-4 mol/L preincubated for 24 hrs followed by irradiation with 365 nm UVA-LED for 30 mins by JC-1 staining based inverted microscopic analysis; assay type: functional, cell-based
Outline: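 Mitochondrial membrane potential was assessed by JC-1 in HeLa cells with or without the salt after UVA-LED irradiation for 0, 30 or 60 min. FCCP served as the depolarization positive control. Imaging used WIY and WU filters plus bright field.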

HeLa [19] = test: Antiproliferative against human HeLa cells assessed as reduction in cell viability at 2.5 x 10^-4 mol/L after 24 hrs by CCK-8 assay; assay type: functional, cell-based; outline: as §2
HeLa [20] = test: Photocytotoxicity against human HeLa cells assessed as reduction in cell viability at 2.5 x 10^-4 mol/L preincubated for 24 hrs followed by irradiation with 365 nm UVA-LED light for 60 mins and measured after 24 hrs by CCK-8 assay; assay type: functional, cell-based; outline: as §1
[21] = test system: Enterobacteria phage phiX174; test: Induction of DNA cleavage in supercoiled phiX174 RF I DNA assessed as cleavage of supercoiled DNA in presence of UVA-LED irradiation with 365 nm light after 60 mins by RE-DYE based agarose gel electrophoresis method relative to control; outline: as §3
[22] = Drug distribution in human HeLa cells cytoplasm assessed as decrease in dot shaped cyan signals at 2.5 x 10^-4 mol/L after 24 hrs in presence of endocytosis marker Alexa Fluor 594-conjugated dextran followed by irradiation with 365 nm UVA-LED for 10 to 30 mins by fluorescence based inverted microscopic analysis; details: 250 µM

Activity [2]: Active | Activity [5]: Active | Drug uptake [7]: Not Active | Activity [8]: Active | Activity [9]: Active | Drug uptake [10]: Active | Drug uptake [11]: Active | IC50 (HeLa [13]): Nd(Insoluble) | Drug uptake [14]: Active | Activity [15]: Active | Activity [17]: Active | Activity [21]: 100% | Drug uptake [22]: Active
SMILES: C[n+]1c(-c2ccccc2)c2ccccn2c1-c1n2ccccc2c(-c2ccccc2)[n+]1C.[I-].[I-]
Activity (HeLa [1]): inactive | Activity (HeLa [3]): inactive | Activity (HeLa [4]): inactive | Activity (HeLa [6]): Active | Activity (HeLa [12]): Active | Activity (HeLa [16]): Active | Activity (HeLa [18]): Active | Activity (HeLa [19]): Active | Activity (HeLa [20]): Active
